The list is not random: actives were taken first. Their share in the collection is about 1.6%.
NCF1 inh – blocks human p47phox regulatory protein of NADPH oxidases; inhibition, % at 24.7 µM; p47phox/p22phox peptide binding, fluorescence polarization, 2 h; P14598; AID 1274; 0.53% of 220,000 active;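 active means inhibition above about 30%, limit read from the data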
14-3-3 Bad PPI – disrupts binding of bovine 14-3-3 zeta to phospho-Bad peptide; P63103; TR-FRET 14-3-3zeta/Dy647-pBad peptide displacement, 1 h; inhibition, % at 21.7 µM; 0.71% of 220,000 active; AID 781;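 active means inhibition above about 70%, limit read from the data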
eIF4E 4G PPI – blocks eIF4E binding to eIF4G; P63073+Q04637; TR-FRET eIF4E-eIF4GI(517-606) binding, 2 h; inhibition, % at 21.7 µM; 0.37% of 220,000 active; AID 782;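 active means inhibition above about 30%, limit read from the data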
UBC9 SUMO inh – inhibitors of human SUMOylation (UBC9); HTRF SUMOylation assay, SAE1/SAE2 + UBC9, in vitro; inhibition, % at 35 µM; 0.36% of 290,000 active; in the data active means inhibition above about 50%, passing the limit was not always enough
p97 inhibitor – inhibitors of human p97 ATPase. AID 1481. 0.42% of 220,000 active. inhibition, % at 8 µM. recombinant p97 ATPase, Kinase-Glo ATP luminescence, 3 h. P55072
Target sequence (P55072 whole entry, looked up): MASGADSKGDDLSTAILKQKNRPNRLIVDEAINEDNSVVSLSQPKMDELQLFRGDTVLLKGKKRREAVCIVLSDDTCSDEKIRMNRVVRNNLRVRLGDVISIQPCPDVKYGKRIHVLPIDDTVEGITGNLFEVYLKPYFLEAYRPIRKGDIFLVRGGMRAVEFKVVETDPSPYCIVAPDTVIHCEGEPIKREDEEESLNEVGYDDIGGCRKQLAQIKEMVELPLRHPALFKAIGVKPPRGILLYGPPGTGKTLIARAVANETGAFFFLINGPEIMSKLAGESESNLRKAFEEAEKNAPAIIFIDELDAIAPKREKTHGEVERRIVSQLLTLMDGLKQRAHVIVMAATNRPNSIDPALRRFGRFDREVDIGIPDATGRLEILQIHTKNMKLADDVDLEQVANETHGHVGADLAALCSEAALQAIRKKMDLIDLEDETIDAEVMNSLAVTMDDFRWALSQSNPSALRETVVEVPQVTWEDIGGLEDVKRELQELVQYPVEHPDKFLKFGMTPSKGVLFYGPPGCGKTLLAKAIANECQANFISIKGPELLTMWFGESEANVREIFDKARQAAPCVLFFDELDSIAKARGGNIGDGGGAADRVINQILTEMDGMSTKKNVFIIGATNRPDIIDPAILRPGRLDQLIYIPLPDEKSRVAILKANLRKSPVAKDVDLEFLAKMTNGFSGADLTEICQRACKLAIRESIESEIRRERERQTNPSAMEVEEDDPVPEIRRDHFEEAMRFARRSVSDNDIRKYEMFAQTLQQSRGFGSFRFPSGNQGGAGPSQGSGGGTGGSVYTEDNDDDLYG
Tb MetRS inh – Trypanosoma brucei MetRS inhibition. purified T. brucei MetRS, ATP depletion, Kinase-Glo luminescence. inhibition, % at 11.9 µM. 0.4% of 360,000 active. AID 624268;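 active means inhibition above a per-plate cutoff of the control wells' mean inhibition plus 3 SD, cut at about 5.5% in these data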
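Material: T. brucei methionyl-tRNA synthetase, purified; reagent: substrates ATP, L-methionine and bulk Escherichia coli tRNA; dosing: 11.9 µM single point; timing: 15 min plus 2 h at 25 °C; detection: luminescence of leftover ATP; evaluation: % inhibition; control set: DMSO-only wells as low control; replicates: singlicate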
Tb MetRS conf – confirmation of Trypanosoma brucei MetRS inhibitors; shares compounds with Tb MetRS inh; T. brucei MetRS enzyme, luminescence (ATP depletion); inhibition, % at 11.9 µM; 93% of 1,400 active; AID 624412; in the data active means inhibition above about 7%
Jurkat cytotox – kills Jurkat cells in T. brucei MetRS counterscreen. 12% of 1,400 active. shares compounds with Tb MetRS inh. inhibition, % at 8.3 µM. Jurkat cells viability, ATP luminescence
Tb MetRS inh FP – orthogonal test for Trypanosoma brucei MetRS inhibitors; shares compounds with Tb MetRS inh; inhibition, % at 11.9 µM; 44% of 1,400 active; AID 651607; purified T. brucei MetRS, fluorescence polarization; in the data active means inhibition above about 17%
Each line names hits and unclear results; the compound was inactive in the other large screens (follow-up assays come after a bar, where shown). Unless noted, no stated cut-off is given here; in the data, active means inhibition above about 15%; inactive means the rest.

N#Cc1ccncc1Sc1ccc(Cl)cc1	none (no result: NCF1 inh, 14-3-3 Bad PPI, eIF4E 4G PPI, p97 inhibitor)
CCC[C@H]1CN(Cc2cccnc2)C(=O)[C@@H]1CC(=O)Nc1ccc(Br)cc1	Tb MetRS inh 72 (no result: NCF1 inh, 14-3-3 Bad PPI, eIF4E 4G PPI, UBC9 SUMO inh, p97 inhibitor) | Tb MetRS conf 87 | Jurkat cytotox inactive | Tb MetRS inh FP 61
COc1ccc2nc3cccc(OC)c3nc2c1	none
CC1CCC(NC(=O)C2CCC(CNS(=O)(=O)c3ccc4c(c3)C(C)(C)C(=O)N4C)CC2)CC1 (centres undefined)	none (no result: NCF1 inh, 14-3-3 Bad PPI, eIF4E 4G PPI, UBC9 SUMO inh, p97 inhibitor)
COC(=O)c1ccc(CN(c2ccc(C(=O)O)c(O)c2)S(=O)(=O)c2ccc(Cl)c([N+](=O)[O-])c2)cc1	none (no result: NCF1 inh, 14-3-3 Bad PPI, eIF4E 4G PPI, p97 inhibitor)
CCOc1ccc2ccccc2c1/C=N/NC(=O)CNC(=O)c1ccccc1F	none (no result: NCF1 inh, 14-3-3 Bad PPI, eIF4E 4G PPI, p97 inhibitor)
Oc1c(Cl)cc(Cl)cc1CNc1nc2ccccc2[nH]1	Tb MetRS inh 93 (no result: NCF1 inh, 14-3-3 Bad PPI, eIF4E 4G PPI, p97 inhibitor) | Tb MetRS conf 108 | Jurkat cytotox inactive | Tb MetRS inh FP 102
CCn1c(COc2ccc(C)cc2)nnc1SCc1nc2ccccc2[nH]1	Tb MetRS inh 15 | Tb MetRS conf 20 | Jurkat cytotox inactive | Tb MetRS inh FP inactive
O=C1C2CC3N1CCC31c3ccccc3-n3c1c2ccc3=O (centres undefined)	none (no result: NCF1 inh, 14-3-3 Bad PPI, eIF4E 4G PPI, UBC9 SUMO inh, p97 inhibitor)
CN(C)c1ccc(NC(=O)Cn2cc3c(n2)CCCC3)cc1	Tb MetRS inh 16 | Tb MetRS conf 16 | Jurkat cytotox 21 | Tb MetRS inh FP inactive
CN(C(=O)c1ccc(Br)o1)C1CCCCC1	none (no result: NCF1 inh, 14-3-3 Bad PPI, eIF4E 4G PPI, p97 inhibitor)
COc1ccc(/C=C2\SC(=O)N=C2N)cc1	Tb MetRS inh 22 | Tb MetRS conf 67 | Jurkat cytotox inactive | Tb MetRS inh FP 37
O=C(C[C@H]1C/C=C\CCC(=O)O[C@@H](c2ccccc2)CNC1=O)NCCO	none (no result: NCF1 inh, 14-3-3 Bad PPI, eIF4E 4G PPI, UBC9 SUMO inh, p97 inhibitor)
NC(Cc1ccc(C(F)(F)F)cc1)c1csc(NC(=O)Nc2ccccc2)n1 (centres undefined)	Tb MetRS inh 77 (no result: NCF1 inh, 14-3-3 Bad PPI, eIF4E 4G PPI, UBC9 SUMO inh, p97 inhibitor) | Tb MetRS conf 96 | Jurkat cytotox inactive | Tb MetRS inh FP 90
Nc1nc2ccccc2n1CCOc1ccc(Cl)cc1	Tb MetRS inh 26 (no result: NCF1 inh, 14-3-3 Bad PPI, eIF4E 4G PPI, p97 inhibitor) | Tb MetRS conf 45 | Jurkat cytotox inactive | Tb MetRS inh FP 22
Nc1nc2ccccc2n1CCOc1ccc(Br)cc1	Tb MetRS inh 37 (no result: NCF1 inh, 14-3-3 Bad PPI, eIF4E 4G PPI, p97 inhibitor) | Tb MetRS conf 51 | Jurkat cytotox 19 | Tb MetRS inh FP 34
CC(O)CNCCOc1ccccc1OCc1ccccc1 (centres undefined)	none
CSC[C@H]1CN(Cc2cccnc2)C(=O)[C@@H]1CC(=O)Nc1ccc(Br)cc1	Tb MetRS inh 69 (no result: NCF1 inh, 14-3-3 Bad PPI, eIF4E 4G PPI, UBC9 SUMO inh, p97 inhibitor) | Tb MetRS conf 82 | Jurkat cytotox inactive | Tb MetRS inh FP 51
O=C(NCc1ccc2c(c1)OCO2)c1ccc(COc2cc(Cl)ccc2Cl)o1	Tb MetRS inh 8.1 | Tb MetRS conf 15 | Jurkat cytotox inactive | Tb MetRS inh FP inactive
CCCNC(=O)C[C@H]1CC[C@@H]2[C@H](COC[C@@H](O)CN2C(=O)c2ccccn2)O1	none (no result: NCF1 inh, 14-3-3 Bad PPI, eIF4E 4G PPI, UBC9 SUMO inh, p97 inhibitor)
NC(Cc1ccc(Cl)cc1)c1csc(NC(=O)Nc2ccccc2)n1 (centres undefined)	Tb MetRS inh 61 (no result: NCF1 inh, 14-3-3 Bad PPI, eIF4E 4G PPI, UBC9 SUMO inh, p97 inhibitor) | Tb MetRS conf 87 | Jurkat cytotox inactive | Tb MetRS inh FP 85
Nc1nc2ccccc2n1CCOc1ccccc1Cl	Tb MetRS inh 67 | Tb MetRS conf 80 | Jurkat cytotox inactive | Tb MetRS inh FP 44
Clc1ccc(OCc2nnc(SCc3nc4ccccc4[nH]3)n2Cc2ccco2)cc1	Tb MetRS inh 11 | Tb MetRS conf 84 | Jurkat cytotox 21 | Tb MetRS inh FP 66
Clc1ccccc1OCCn1nnc2ccccc21	none (no result: NCF1 inh, 14-3-3 Bad PPI, eIF4E 4G PPI, p97 inhibitor)
O=C(Nc1cccnc1)c1ccc(COc2cc(Cl)ccc2Cl)o1	Tb MetRS inh 6.8 | Tb MetRS conf 15 | Jurkat cytotox inactive | Tb MetRS inh FP 18
Cc1cc(=O)c2cc(Br)ccc2[nH]1	Tb MetRS inh 6.0 | Tb MetRS conf 7.5 | Jurkat cytotox inactive | Tb MetRS inh FP inactive
O=C(O)CC1S/C(=N/N=C/C=C/c2ccccc2)NC1=O (centres undefined)	none
